# Sampled rows, rich in hits. Any-hit rate of the full collection: about 3.9%.
# m5-HT2A agonist = activates the mouse 5-HT2A serotonin receptor. 360,000 compounds, 0.66% hits. activation, % at 7.6 µM. CHO-K1 mHTR2A beta-arrestin complementation, luminescence; percent of 30 µM serotonin response;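 active = activation above a run cutoff, the mean activation of all tested compounds plus 3 SD, cut at about 14% in these data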;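 also: 0% = plate median of compound wells and 100% = 30 µM serotonin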
# TAAR1 agonist = agonists of human TAAR1 | Q96RJ0 | CHO RD-HGA16 TAAR1, Fluo-8 calcium fluorescence; vehicle wells 0%, saturating PEA agonist 100% | activation, % at 3 µM | 360,000 compounds, 0.99% hits | AID 624467;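 active = activation above the mean activation of all test compounds in the run plus 3 SD, cut at about 38% in these data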
#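 test system = CHO RD-HGA16 cells carrying human TAAR1 plus Gα16 | schedule = 17-24 h seeding, 75 min 37 °C dye, 30 min RT | compound dosing = 3 µM single concentration | control set = DMSO and PEA EC100 | replicates = n 1 | signal = Fluo-8 fluorescence, 5 s baseline then 140 s kinetic read | measure = percent activation vs PEA EC100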
# M1 ag = activates human CHRM1 receptor. P11229. CHO-K1 hM1, Fluo-8 calcium fluorescence, agonist mode; 0% DMSO, 100% acetylcholine EC100. activation, % at 3 µM. 360,000 compounds, 0.33% hits. AID 588814;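 active = activation above the run's mean compound activation plus 3 SD, cut at about 16% in these data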;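 also: peak over basal fluorescence ratio within a 140 s kinetic read after compound addition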
# Target sequence (P11229 whole entry, looked up): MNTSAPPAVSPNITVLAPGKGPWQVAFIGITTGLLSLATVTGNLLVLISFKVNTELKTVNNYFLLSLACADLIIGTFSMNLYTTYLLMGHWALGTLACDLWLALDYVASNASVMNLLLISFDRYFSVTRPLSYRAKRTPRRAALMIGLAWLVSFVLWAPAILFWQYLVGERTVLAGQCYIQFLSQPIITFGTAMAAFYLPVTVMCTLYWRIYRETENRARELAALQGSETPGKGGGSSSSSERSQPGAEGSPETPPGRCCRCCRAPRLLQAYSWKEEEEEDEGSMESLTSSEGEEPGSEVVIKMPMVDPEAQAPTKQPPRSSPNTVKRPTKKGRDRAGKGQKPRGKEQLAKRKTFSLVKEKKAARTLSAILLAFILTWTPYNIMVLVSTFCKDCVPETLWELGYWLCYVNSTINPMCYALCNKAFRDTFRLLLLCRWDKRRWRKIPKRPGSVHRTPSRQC
# M1 antag = human CHRM1 antagonism | P11229 | CHO-K1 hM1, Fluo-8 calcium fluorescence, ACh EC80 antagonist | inhibition, % at 3 µM | 360,000 compounds, 1.3% hits | AID 588852;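 active = percent inhibition above its own plate's cutoff, namely the mean of that plate's compound wells plus 3 SD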;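 also: peak over basal fluorescence ratio during 140 s after agonist addition; 0% = ACh EC80 plus DMSO and 100% = DMSO alone without agonist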
# TAAR1 antagonist = antagonists of human TAAR1 | Q96RJ0 | CHO RD-HGA16 TAAR1, Fluo-8 calcium fluorescence, antagonist | inhibition, % at 3 µM | 360,000 compounds, 1.5% hits;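 active = inhibition above a per-plate cutoff, the mean inhibition of test compounds on that plate plus 3 SD, cut at about 49% in these data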;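 also: 0% = DMSO plus EC80 beta-PEA response and 100% = DMSO alone without agonist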
#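 test system = CHO RD-HGA16 cells bearing hTAAR1 | replication = singlicate | controls = DMSO-only wells and EC80 β-PEA-stimulated wells | reagent = EC80 β-phenethylamine stimulus | read-out basis = percent inhibition of PEA-evoked calcium signal, max/basal emission ratio | schedule = seeding 17-24 h prior, 75-min 37 °C, 30-min RT dye loading | signal = kinetic Fluo-8 calcium fluorescence measurement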
# CHRM1 PAM = positive allosteric modulators of human M1 muscarinic receptor; CHO-K1 hM1, Fluo-8 calcium fluorescence, ACh EC20; 0% = ACh EC20, 100% = maximal ACh; activation, % at 3 µM; 360,000 compounds, 0.088% hits; P11229; in the data active = activation above about 19%, passing the limit was not always enough
# The depositor's hits bear a star; x = no result given.
SMILES,m5-HT2A agonist,TAAR1 agonist,M1 ag,M1 antag,TAAR1 antagonist,CHRM1 PAM
Cc1ccc(SCc2c(C(=O)N/N=C/c3ccncc3)nnn2-c2nonc2N)cc1,2.8,12.5,1.0,-11.5,49.6*,9.4
O=C(Nc1ccc(C(=O)O)cc1)/C(=C\C=C\c1ccccc1)NC(=O)c1cccc(Br)c1,-0.1,-0.2,-1.6,-12.1,8.6,11.0
COc1ccc(CCN2C(=O)C(Oc3ccccc3C)C2c2ccc3c(c2)OCO3)cc1 (stereo not drawn),5.3,8.0,-4.3,25.6,56.4*,-11.8
COc1ccc(S(=O)(=O)N2CCCC2C(=O)Nc2ccc(C)cc2)cc1 (stereo not drawn),-6.3,2.0,1.3,-15.4,-6.9,5.7
CCN(C(=O)C1CCN(c2nc(-c3ccc(OC)cc3)no2)CC1)c1ccc(OC)cc1,2.0,-1.9,4.0,41.8*,-14.2,-20.6
COc1ccc(-c2noc(CCC(=O)N3CCN(c4ccccc4F)CC3)n2)cc1,-5.9,1.4,-6.4,-13.4,-23.0,6.4
Cc1ccc(NC(=O)C(OC(=O)c2ccc(F)cc2)c2ccccc2)cc1Cl (stereo not drawn),-5.0,5.0,6.1,39.6*,-15.9,-8.5
CC(=O)Nc1ccc(NC(=O)COC(=O)C2(c3ccc(Cl)cc3)CCCC2)cc1,5.4,39.0*,9.2,15.0,49.4*,-7.0
Cc1ccc2nc3c(cc2c1)c(NC(=O)C(C)(C)C)nn3CC(C)C,-1.5,-2.9,-1.3,2.3,16.5,2.4
CCS(=O)(=O)N1Cc2cc(C(=O)NCCOC)nc(-c3cccc(-c4ccncc4)c3)c2[C@H]1CCO,1.8,3.5,x,x,-4.3,x
Nc1nc(-c2ccccn2)nc(N)c1Cc1ccc(Cl)cc1Cl,-5.6,10.2,-9.9,14.1,-1.3,4.3
CC1(Cc2ccccc2F)C(=O)Nc2c(Cl)ccc(Cl)c21 (stereo not drawn),4.2,7.2,3.2,-6.0,13.6,7.3
CC(C)CC(=O)NS(=O)(=O)c1ccc(NS(C)(=O)=O)cc1,2.4,2.6,-0.6,-14.7,1.9,11.8
c1ccc(CC2CCN(C3=Nc4cccc5cccc3c45)CC2)cc1,-5.3,x,-1.3,71.7*,x,-19.4
CCOc1ccccc1-n1c(SC(C)C(=O)NCC2CCCO2)nc2ccccc2c1=O (stereo not drawn),4.8,-2.7,30.0*,-5.3,10.9,2.4
CCCCCCCCCCCCCCCCn1cc[n+](C)c1,-6.2,27.0,-10.2,41.9*,40.7,-29.7
CN(C)/C=N/c1cnc(C(=O)c2ccc(Cl)cc2)n1C,1.5,3.0,-1.5,10.2,13.9,26.0*
CCN(Cc1ccc2c(c1)OCCO2)C(=O)CSc1nc(C)nc2sc(C)c(C)c12,2.8,4.3,-4.3,-5.0,59.5*,2.9
O=C(CCN1C(=O)c2ccccc2C1=O)C1=NN[C@@H]2C(=O)N(c3ccc4c(c3)OCO4)C(=O)[C@H]12,3.7,2.9,0.4,3.0,-17.1,4.2
COc1ccc(CCNCC(O)COc2cccc(Br)c2)cc1OC (stereo not drawn),-6.8,16.4,-5.3,1.5,-8.8,-3.4
Cc1cccc(CN2CCC(Oc3ccc(C(=O)N4CCCC4)cc3)CC2)n1,-0.1,1.5,-5.7,3.7,-15.5,-0.8
Cc1cc(C)nc(-n2nc(C)cc2NC(=O)CN2CCC(C)CC2)n1,-1.8,6.8,-7.5,-13.4,11.5,20.4*
O=C(COC(=O)CNC(=O)c1ccc(Br)o1)Nc1ccc2c(c1)OCCO2,-3.1,6.2,4.4,-1.1,19.8,2.9
CO/N=C/c1ccc(N2CCN(C(=O)c3ccc(Cl)cc3Cl)CC2)c([N+](=O)[O-])c1,2.5,42.6*,10.3,24.5*,70.2*,-9.2
FC(F)Sc1ccc(NC(=S)NCC2CCCCC2)cc1,-3.4,8.8,1.2,30.8*,49.6*,-16.3
SMILES,m5-HT2A agonist,TAAR1 agonist,M1 ag,M1 antag,TAAR1 antagonist,CHRM1 PAM
Cc1cc(/C=C2\C(=N)N3C(SCc4ccccc4)=NSC3=NC2=O)c(C)n1Cc1ccccc1,4.9,5.9,-4.3,-5.0,5.8,5.1
c1ccc(OCCCN2CCCC2)cc1,-0.8,1.7,-7.5,-2.3,-1.6,-0.8
Cn1cc(Cc2ccc(C(=O)N3CCCCC3)cn2)c2ccccc21,-2.8,7.7,-3.9,-4.1,-16.5,-0.1
CN=c1scc(-c2ccc([N+](=O)[O-])cc2)n1/N=C/c1ccco1,-2.8,-0.1,-6.1,-4.7,-23.1,4.3
O=C(CNc1ccc(C(F)(F)F)cc1)Nc1cccc(S(=O)(=O)N2CCCCC2)c1,-4.9,9.1,-0.4,24.0*,10.6,-11.0
Cc1ccc(NC(=O)c2cnc(N3CCN(c4ccccn4)CC3)c3ccccc23)c(Br)c1,9.7,9.9,-4.8,32.4*,72.4*,-27.4
COc1ccc(Cc2nc(-c3ccc(NC(=O)c4cccnc4)cc3)no2)cc1,-1.6,55.1*,0.3,-6.3,39.6,3.8
C=Cc1ccc(CSc2cc(C)nc3nc(C)nn23)cc1,1.4,0.4,-2.9,-10.4,-24.4,7.2
O=C(Nc1cccc(S(=O)(=O)N2CCCC2)c1)c1ccco1,6.6,25.7,-7.9,-0.8,-23.2,3.1
CCCC1C2CN(C(C)C)CC=C2C(C#N)=C(N)C1(C#N)C#N (stereo not drawn),7.4,9.0,-1.2,38.1*,7.1,-20.1
CC1CCN(CCCNC(=O)C2CCC(CNS(=O)(=O)c3cccc4nsnc34)CC2)CC1 (stereo not drawn),-6.1,0.3,-6.0,65.0*,-28.5,-23.1
O=C1CC(c2cccs2)CC(O)=C1C=NCCN1CCNCC1 (stereo not drawn),1.1,1.9,17.1*,32.2*,4.1,-8.0
COC(=O)[C@]12CCCCC=C1N(Cc1ccccc1)C(=O)[C@H](CC(=O)N1CCC(c3ccccc3)CC1)C2,7.8,3.4,x,x,53.8*,x
CN(C1CCCCC1)S(=O)(=O)c1ccc(NC(=O)CCC(=O)O)cc1,2.6,1.3,2.6,-20.3,-0.2,4.5
Cc1cc(Cl)ccc1OCC(=O)NNC(=O)C1CSC2(C)CCC(=O)N12 (stereo not drawn),-0.7,1.3,-3.4,0.9,-10.4,0.0
COC(C(=O)Nc1ccnn1C1CCN(Cc2ccc(C)s2)CC1)c1ccccc1 (stereo not drawn),-3.7,2.4,-3.4,-7.9,-25.8,4.3
c1ccc(-c2nnsc2-c2ccccc2)cc1,7.4,6.9,-9.5,-14.2,-27.2,1.9
O=C(CCl)N(c1ccc(Cl)cc1)c1c[nH]c2ccccc12,0.0,39.1*,3.6,-2.3,25.7,16.1
CCOC(=O)/C(C#N)=C/c1c(N2CCN(c3cccc(Cl)c3)CC2)nc2c(C)cccn2c1=O,-0.2,-2.4,-3.8,-3.8,1.5,11.0

# Assay outcomes (PubChem)
